# UHRF1 binding – blocks human UHRF1 binding to methylated DNA. Q96T88. UHRF1 binding to methylated oligo, TR-FRET. inhibition, % at 4.4 µM. 370,000 tested, 0.75% active. AID 687016; in the data active = inhibition above about 21%;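 also: UHRF1 SRA domain binding a hemimethylated CpG hairpin DNA probe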
# DSG3 Ab inh – blocks pemphigus antibody binding to human desmoglein-3. P32926. DSG3-coupled beads, scFv-anti-DSG3-GFP binding, flow cytometry; active compounds read low. binding (percent of control), % at 10 µM. 310,000 tested, 0.48% active;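 active = binding more than 3 SD below its plate's average and above zero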;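 also: hits lower antibody fragment binding to DSG3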
# MBD2 DNA inh – blocks human MBD2 binding to methylated DNA; AID 686964; 370,000 tested, 0.31% active; inhibition, % at 4.4 µM; TR-FRET, MBD2 binding to methylated oligonucleotide; in the data active = inhibition above about 13%
# SUMO1 PPI mod – SUMO1-SIM interaction modulation; inhibition, % at 20 µM; P63165; SUMO1 binding to a labelled peptide, TR-FRET, 1 h; 360,000 tested, 0.33% active; in the data active = inhibition above about 37%
# NS3 helicase inh – HCV NS3 helicase inhibition | inhibition, % at 10.9 µM | 290,000 tested, 0.56% active | NS3 helicase DNA unwinding, Cy5 molecular beacon fluorescence | AID 1800;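 active = inhibition above the mean of all tested compounds plus 3 SD, set per campaign, cut at about 35% in these data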
#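 Measured by: Cy5 fluorescence, 0 and 60 min reads / Assay system: NS3 helicase fragment of HCV / Control set: low DMSO, high thioflavine S at 110 µM / Times: 1 h reaction at 25 °C, ATP-initiated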
# DNMT1 inh – inhibitors of human DNMT1. inhibition (reported as % activation of signal), % at 10 µM. P26358. DNMT1 molecular beacon, Hinp1I cleavage, fluorescence. 360,000 tested, 0.83% active; in the data active = inhibition above about 50%
# A number is an active result; . = inactive; ? = inconclusive; / = no result shown; + = active, no number; ! = a repeat was not active. Rows were chosen to be rich in hits. Some 2.5% of all compounds tested hit in one or more screens of this group.
SMILES,UHRF1 binding,DSG3 Ab inh,MBD2 DNA inh,SUMO1 PPI mod,NS3 helicase inh,DNMT1 inh
O=C(Nc1ccc2nn(-c3ccccc3)nc2c1)c1ccc(Br)o1,.,.,.,.,.,76
CCOC(=O)C1CCN(CCCSc2ccc(Cl)cc2)CC1,.,.,.,.,.,.
COc1ccc(OCC(=O)Nc2nnc(S(=O)(=O)N3CCCCCC3)s2)cc1,.,.,.,.,.,.
CCCc1nc2c(=O)n(C)c(=O)nc-2n(C)n1,.,/,22.0,.,.,96.8
CCOC(=O)C(C(=O)OCC)c1cc(Br)c2noc3c2c1C(=O)c1ccccc1-3,.,.,.,.,.,57
O=C(COC(=O)c1ccccc1F)Nc1cccnc1Cl,25,.,.,.,.,.
CCOc1nc(Nc2ccc(OC)c(Cl)c2)nc(OCC)n1,36.2,.,.,.,.,.
CCn1cc(C2C(C(=O)Nc3cc(C)ccn3)=C(C)NC3=C2C(=O)CC(C)(C)C3)c(C)n1 (stereo not given),26,.,.,.,.,.
CCc1ccc(S(=O)(=O)NC2CCCCNC2=O)cc1 (stereo not given),.,76,.,.,.,.
O=C(O)/C=C\C(=O)Nc1ccc(Oc2ccc(Br)cc2)cc1,.,.,.,.,.,.
Cc1nn(-c2ccccc2)c(C)c1C(=O)Oc1ccccc1,32.3,/,.,.,.,.
Nc1ccc(-c2c3ccc(=O)cc-3oc3cc(O)ccc23)c(C(=O)O)c1,/,.,/,.,/,+
CCOP(=O)(OCC)c1nc(-c2cccc3ccccc23)oc1NCc1ccc(OC)cc1,24,.,.,.,.,.
Cc1cc(N2CCCCC2)nc(-c2ccc(Br)cc2)n1,.,.,.,44.8,.,.
CSc1nnc(-c2ccccc2)n1N,.,.,.,.,.,.
Cc1nc2c(-c3ccccc3)c[nH]n2c(=O)c1Cc1ccccc1,.,64.1,.,.,.,.
Nc1c(C(=O)NCc2ccc(F)cc2)c2nc3ccccc3nc2n1CCCN1CCOCC1,.,.,.,.,.,.
O=C1c2cc(CO)cc(O)c2C(=O)c2c(O[C@@H]3OC(CO)[C@@H](O)[C@@H](O)[C@@H]3O)cccc21 (stereo not given in full),.,.,.,.,/,.
O=C(CC1C(=O)NCCN1Cc1c(F)cccc1Cl)NCCc1ccccn1 (stereo not given),25.7,.,.,.,.,.
S=C(Nc1ccc(OCc2ccccc2)cc1)Nc1cccc(Cl)c1Cl,.,.,.,.,.,.
O=[N+]([O-])c1cccc(COc2ccc(CN3CCCCC3)cc2)c1,20.9,.,.,.,/,.
COc1ccc(C2=NS(=O)(=O)N(C)C(C(=O)NCc3ccc4c(c3)OCO4)=C2)cc1OC,.,63,.,.,.,.
O=c1c2cc(F)ccc2sn1-c1ccccc1,.,43.2,.,.,/,.
CCc1noc(C)c1C(=O)N(C)CC(=O)Nc1ccc(Cl)c(Cl)c1,.,.,.,.,/,.
Cc1cc(OCC(=O)NC(Cc2c[nH]c3ccc(O)cc23)C(=O)O)c2c(C)c(C)c(=O)oc2c1 (stereo not given),.,.,.,.,.,.
SMILES,UHRF1 binding,DSG3 Ab inh,MBD2 DNA inh,SUMO1 PPI mod,NS3 helicase inh,DNMT1 inh
CCc1ccccc1NC(=O)CN(C)S(=O)(=O)c1ccc(-c2ccc(=O)[nH]n2)s1,.,.,.,.,.,.
C[C@@H]1CC(=O)[C@H]2CC(CO)=CCC[C@@H]2[C@@]1(C)CC/C(=C/CO)CO,/,/,/,.,/,.
Cc1c(/C=N/Nc2ccc([N+](=O)[O-])cn2)c2ccccc2n1Cc1ccccc1,.,.,.,.,.,51
COc1ccc(C(=O)COC(=O)/C=C/c2ccccc2)c(OC)c1,.,.,.,.,/,.
Cc1ccc(-c2nc(CS(=O)CC(=O)NCCC(C)C)c(C)o2)cc1 (stereo not given),/,72,/,.,.,.
CCCCCCC(=O)Nc1nc(C)c(-c2csc(Nc3cc(Cl)ccc3C)n2)s1,.,.,.,87,.,.
O=C(C1=C(O)C(=O)N(CCOCCO)C1c1cccs1)c1cccs1 (stereo not given),56.0,.,.,.,.,.
O=C(NNC(=O)C1CCN(Cc2ccc(F)cc2Cl)CC1)Nc1ccc([N+](=O)[O-])cc1,29,.,.,.,.,.
COc1ccccc1CCc1nnc(CCC(=O)NCCOc2cccnc2)o1,25,.,.,.,.,.
COc1ccc(Cl)cc1Cn1c(C)c(C(=O)NCc2ccc3c(c2)OCCO3)sc1=O,43.3,/,.,.,/,.
C=CCn1c(=O)c2ccccc2n2c(SCC(=O)NC(C)C)nnc12,.,.,.,.,.,.
Cc1nc(SCC(=O)Nc2cccc(C(=O)O)c2)n[nH]1,.,.,.,.,.,.
COC1=CC(=O)C(O)=C(CCCCCCC/C=C/CCCCCCCC2=C(O)C(=O)C=C(OC)C2=O)C1=O,/,.,/,79,/,82
COc1cccc(/C=C/C(=O)OCC(=O)NCCC2=CCCCC2)c1,36.6,.,.,.,.,.
CC(C)(C)c1ccc(C(=O)NCCC(=O)NC2=NCCS2)cc1,.,?,.,.,/,.
O=c1ccc2ccc(O)cc2o1,.,.,.,.,/,.
COc1ccc(CNC(=O)c2sc(=O)n(Cc3cc(Cl)ccc3OC)c2C)cc1,.,/,.,.,/,.
Cc1ccc(OCC(=O)NCc2cccnc2)cc1,.,.,.,.,.,.
O=S(=O)(NCc1ccccc1)c1ccc(S(=O)(=O)N(Cc2cccs2)CC2CCCO2)cc1 (stereo not given),.,90,.,.,.,.
CN(C(=O)COC(=O)/C=C/c1cccc([N+](=O)[O-])c1)C1CCS(=O)(=O)C1 (stereo not given),.,.,.,.,.,.
NC(CSC(c1ccccc1)(c1ccccc1)c1ccc2c(c1)OCO2)C(=O)O (stereo not given),.,93,.,.,/,51
CCOc1ccc(/C=N/Nc2ccccn2)cc1OC,47,.,.,.,.,.
Cc1nn(CC(=O)N2c3ccccc3NC(=O)C2(C)C)c(C)c1[N+](=O)[O-],.,.,.,.,.,.
CC(C)C[C@@H](CNCC(=O)[C@H](CC(=O)O)NC(=O)c1[nH]cnc1C(=O)N[C@H](CN)CC(C)C)NC(=O)c1nc[nH]c1C(=O)N[C@@H](Cc1ccccc1)C(=O)O,.,.,.,47.9,/,.
COc1ccc(-n2c(N)c(C(=O)NCC3CCCO3)c3nc4ccccc4nc32)c(OC)c1 (stereo not given),.,72.9,.,.,.,.
O=C1CC(=O)N(Cc2cccs2)C(=O)N1,.,.,.,.,.,.
O=C(NCc1ccc(Cl)cc1)C(=O)Nc1nccs1,.,76,.,.,.,.
CCOC(=O)Cn1c(=NC(=O)c2cc(-c3cccs3)nc3ccccc23)sc2cc(S(N)(=O)=O)ccc21,.,.,.,.,.,.
